In ChEMBL document CHEMBL4406880, “Design, synthesis, and bioactivity of dihydropyrimidine derivatives as kinesin spindle protein inhibitors” (Bioorg Med Chem, 2019):

Tests used:
Format in all cases: functional
[1] = tested on: OVCAR-3; assay: Growth inhibition of human OVCAR3 cells assessed as cell viability at 0.001 uM incubated for 48 hrs by sulforhodamine B assay relative to control; settings: OVCAR-3, 48 h, read-out: Activity
[2] = tested on: OVCAR-8; assay: Growth inhibition of human OVCAR8 cells assessed as cell viability at 1 uM incubated for 48 hrs by sulforhodamine B assay; settings: OVCAR-8, 48 h, read-out: Activity
[3] = tested on: U-251; assay: Growth inhibition of human U251 cells assessed as cell viability at 0.1 uM incubated for 48 hrs by sulforhodamine B assay; settings: U-251, 48 h, read-out: Activity
[4] = tested on: MCF7; assay: Growth inhibition of human MCF7 cells assessed as cell viability at 0.1 uM incubated for 48 hrs by sulforhodamine B assay; settings: MCF7, 48 h, read-out: Activity
[5] = tested on: K562; assay: Growth inhibition of human K562 cells assessed as cell viability at 0.1 uM incubated for 48 hrs by sulforhodamine B assay; settings: K562, 48 h, read-out: Activity
[6] = tested on: MDA-MB-435; assay: Growth inhibition of human MDA-MB-435 cells assessed as cell viability at 0.1 uM incubated for 48 hrs by sulforhodamine B assay; settings: MDA-MB-435, 48 h, read-out: Activity
[7] = tested on: SF-539; assay: Growth inhibition of human SF539 cells incubated for 48 hrs by sulforhodamine B assay; settings: SF-539, 48 h
Summary of the method: (§1)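 NCI-60 five-dose SRB assay. Cells were exposed for 48 h to tenfold dilutions of 0.01, 0.1, 1, 10 and 100 µM, in RPMI 1640 with 5% FBS. Plates fixed with TCA at the time of drug addition served as the time-zero reference. GI50 is the concentration giving a 50% reduction in net growth. TGI is total growth inhibition. LC50 is a net 50% loss of the initial cells.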

[8] = tested on: A549; assay: Growth inhibition of human A549/ATCC cells assessed as cell viability at 1 uM incubated for 48 hrs by sulforhodamine B assay; settings: A549, 48 h, read-out: Activity
Summary of the method: (§2)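 NCI-60 five-dose mode: five tenfold dilutions (0.01, 0.1, 1, 10, 100 µM) are applied for 48 h to cells in RPMI 1640 with 5% FBS at 37 °C. Endpoint is TCA fixation with sulforhodamine B read at 515 nm. % growth comes from the 0 h and control absorbances. GI50 is the concentration giving a 50% reduction in net cell growth.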

[9] = tested on: SF-295; assay: Growth inhibition of human SF295 cells assessed as cell viability at 0.001 uM incubated for 48 hrs by sulforhodamine B assay relative to control; settings: SF-295, 48 h, read-out: Activity
[10] = tested on: U-251; assay: Growth inhibition of human U251 cells incubated for 48 hrs by sulforhodamine B assay; settings: U-251, 48 h; summary of the method: as §1
[11] = tested on: ACHN; assay: Growth inhibition of human ACHN cells incubated for 48 hrs by sulforhodamine B assay; summary of the method: as §2
[12] = tested on: NCI-H460; assay: Growth inhibition of human NCI-H460 cells assessed as cell viability at 1 uM incubated for 48 hrs by sulforhodamine B assay; settings: NCI-H460, 48 h, read-out: Activity
[13] = tested on: NCI-H23; assay: Growth inhibition of human NCI-H23 cells assessed as cell viability at 100 uM incubated for 48 hrs by sulforhodamine B assay; settings: NCI-H23, 48 h, read-out: Activity
[14] = tested on: SR; assay: Growth inhibition of human SR cells incubated for 48 hrs by sulforhodamine B assay; summary of the method: as §1
[15] = tested on: UACC-62; assay: Growth inhibition of human UACC62 cells assessed as cell viability at 0.1 uM incubated for 48 hrs by sulforhodamine B assay; settings: UACC-62, 48 h, read-out: Activity
[16] = tested on: SK-MEL-2; assay: Growth inhibition of human SK-MEL-2 cells assessed as cell viability at 100 uM incubated for 48 hrs by sulforhodamine B assay; settings: SK-MEL-2, 48 h, read-out: Activity
[17] = tested on: OVCAR-4; assay: Growth inhibition of human OVCAR4 cells assessed as cell viability at 1 uM incubated for 48 hrs by sulforhodamine B assay; settings: OVCAR-4, 48 h, read-out: Activity
[18] = tested on: A498; assay: Growth inhibition of human A498 cells assessed as cell viability at 100 uM incubated for 48 hrs by sulforhodamine B assay; settings: A498, 48 h, read-out: Activity; summary of the method: as §2
[19] = tested on: HOP-62; assay: Growth inhibition of human HOP62 cells assessed as cell viability at 100 uM incubated for 48 hrs by sulforhodamine B assay; settings: HOP-62, 48 h, read-out: Activity
[20] = tested on: HT-29; assay: Growth inhibition of human HT-29 cells assessed as cell viability at 0.001 uM incubated for 48 hrs by sulforhodamine B assay relative to control; settings: HT-29, 48 h, read-out: Activity
[21] = tested on: HCC 2998; assay: Growth inhibition of human HCC2998 cells assessed as cell viability at 100 uM incubated for 48 hrs by sulforhodamine B assay; settings: HCC 2998, 48 h, read-out: Activity
[22] = tested on: SK-MEL-5; assay: Growth inhibition of human SK-MEL-5 cells assessed as cell viability at 0.1 uM incubated for 48 hrs by sulforhodamine B assay; settings: SK-MEL-5, 48 h, read-out: Activity
[23] = tested on: TK-10; assay: Growth inhibition of human TK10 cells assessed as cell viability at 1 uM incubated for 48 hrs by sulforhodamine B assay; settings: TK-10, 48 h, read-out: Activity
[24] = tested on: MOLT-4; assay: Growth inhibition of human MOLT4 cells assessed as cell viability at 0.1 uM incubated for 48 hrs by sulforhodamine B assay; settings: MOLT-4, 48 h, read-out: Activity
[25] = tested on: MCF7; assay: Growth inhibition of human MCF7 cells incubated for 48 hrs by sulforhodamine B assay; settings: MCF7, 48 h
Summary of the method: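 NCI-60 five-dose SRB assay in RPMI 1640 with 5% FBS, 37 °C, 5% CO2. Compound given at five tenfold dilutions, 0.01–100 µM, for 48 h. Adherent cells fixed with TCA, suspension cells with 16% final TCA. Bound SRB read at 515 nm and growth calculated against time-zero and untreated controls. GI50 taken from dose–response curves as the concentration giving a 50% decrease in net cell growth.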

[26] = read-out: LC50 (the source's name)
[27] = read-out: pLC50 (the source's name) (converted)

CC1=C(C(=O)OCc2ccccc2)C(c2ccc3c(c2)OCO3)n2c(nc3ccccc32)N1 (racemic)
viability at 0.001 µM [1]: 95% | viability at 1 µM [2]: 38% | viability at 0.1 µM [3]: 96% | viability at 0.1 µM [4]: 87% | viability at 0.1 µM [5]: 82% | viability at 0.1 µM [6]: 46% | GI50 ([7]; read-out: GI50): 0.34 µM | LC50 ([7]; read-out: LC50): > 100 µM | TGI ([7]; read-out: TGI): > 100 µM | GI50 ([7]; read-out: pGI50 (converted)): 0.339 µM | LC50 ([7]; read-out: pLC50 (converted)): > 100 µM | TGI ([7]; read-out: pTGI): > 100 µM | viability at 1 µM [8]: 40% | viability at 0.001 µM [9]: 87% | GI50 ([10]; read-out: GI50): 0.46 µM | LC50 ([10]; read-out: LC50): > 100 µM | TGI ([10]; read-out: TGI): > 100 µM | GI50 ([10]; read-out: pGI50 (converted)): 0.427 µM | LC50 ([10]; read-out: pLC50 (converted)): > 100 µM | TGI ([10]; read-out: pTGI): > 100 µM | GI50 ([11]; read-out: GI50): 0.69 µM | CC50 [11, 26]: > 100 µM | TGI ([11]; read-out: TGI): > 100 µM | GI50 ([11]; read-out: pGI50 (converted)): 0.692 µM | CC50 [11, 27]: > 100 µM | TGI ([11]; read-out: pTGI): > 100 µM | viability at 1 µM [12]: 10% | viability at 100 µM [13]: 44% | GI50 ([14]; read-out: GI50): 1.71 µM | CC50 [14, 26]: > 100 µM | TGI ([14]; read-out: TGI): > 100 µM | GI50 ([14]; read-out: pGI50 (converted)): 1.7 µM | CC50 [14, 27]: > 100 µM | TGI ([14]; read-out: pTGI): > 100 µM | viability at 0.1 µM [15]: 80% | viability at 100 µM [16]: 37% | viability at 1 µM [17]: 61% | viability at 100 µM [18]: 37% | viability at 100 µM [19]: 31% | viability at 0.001 µM [20]: 98% | viability at 100 µM [21]: 46% | viability at 0.1 µM [22]: 98% | viability at 1 µM [23]: 71% | viability at 0.1 µM [24]: 99% | GI50 ([25]; read-out: GI50): 0.32 µM | CC50 [25, 26]: > 100 µM | TGI ([25]; read-out: TGI): > 100 µM | GI50 ([25]; read-out: pGI50 (converted)): 0.316 µM | CC50 [25, 27]: > 100 µM | TGI ([25]; read-out: pTGI): > 100 µM
